In ChEMBL document CHEMBL4390648, “Chemical synthesis, crystal structure, versatile evaluation of their biological activities and molecular simulations of novel pyrithiobac derivatives” (Eur J Med Chem, 2019):
In brackets after ≈: the same amount, converted by molar mass. Activity calls are given as the source filed them. The rule behind the calls is not given here.

Experiments:
Candida albicans [1] = assay: Antifungal activity against Candida albicans isolate 17 grown in YNB medium incubated for 24 hrs by microdilution method; assay type: functional; settings: isolate 17, 24 h
Outline: (§1)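 C. albicans standard strain SC5314 and clinical isolates g5 and 17# tested by broth microdilution in YNB or RPMI 1640 medium. Plates incubated at 35 °C for up to 72 h, with visual readings taken at 24 h. MIC taken as the lowest concentration preventing visible growth.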

Candida albicans [2] = assay: Antifungal activity against Candida albicans isolate g5 grown in YNB medium incubated for 24 hrs by microdilution method; assay type: functional; settings: isolate g5, 24 h; outline: as §1
Colletotrichum = assay: Antifungal activity against Colletotrichum (W. anthracnose) assessed as reduction in growth at 50 mg/l by mycelium growth rate method relative to control; assay type: functional
Outline: (§2)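 Mycelium growth rate method against S. sclerotiorum, P. capsici, P. piricola, R. cerealis, W. anthracnose and R. bakanae. Each compound tested at 50 mg/L, with chlorothalonil and PTB as controls. Relative inhibitory ratio (%) calculated from mycelial growth.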

Candida albicans [3] = assay: Antifungal activity against Candida albicans SC5314 grown in YNB medium incubated for 24 hrs by microdilution method; assay type: functional; settings: SC5314, 24 h; outline: as §1
Tobacco mosaic virus [4] = assay: Antiviral activity against Tobacco mosaic virus inoculated in Nicotiana tabacum leaves assessed as passivation by measuring local lesion numbers at 100 mg/l pre-incubated with virus for 30 mins followed by inoculation and measured up to 4 days; assay type: functional
Outline: (§3)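 Passivation assay: TMV mixed with an equal volume of compound solution for 30 min, then rubbed onto the left half of N. tabacum L. leaves. The right half received virus mixed with solvent as control. Local lesions counted 3–4 days after inoculation. Compounds tested at 500 or 100 mg/L.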

Mythimna separata = assay: Insecticidal activity against Mythimna separata assessed as larval mortality at 600 mg/l by leaf-dip method; assay type: functional
Arabidopsis thaliana [5] = assay: Inhibition of Arabidopsis thaliana AHAS catalytic subunit using pyruvate as substrate at 100 uM measured after 30 mins by colorimetric method relative to control
Outline: (§4)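 Colorimetric assay in 50 mM potassium phosphate pH 7.0 with 50 mM pyruvate, 1 mM thiamine diphosphate, 10 mM MgCl2 and 10 μM FAD. Incubated 30 min at 37 °C for plant AHAS and 30 °C for fungal AHAS. Acetolactate formed was then quantified.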

[6] = tested on: Severe acute respiratory syndrome-related coronavirus; assay: Inhibition of SARS coronavirus M protease using AVLQSGFRKK as substrate at 20 uM by FRET assay relative to control
Outline: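 Purified SARS-CoV Mpro assayed by FRET. Protein, compound and substrate were preheated at 37 °C and oscillated. Fluorescence (ex 320/em 405 nm) was read every 5 s for 200 reads.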

Arabidopsis thaliana [7] = assay: Inhibition of Arabidopsis thaliana AHAS catalytic subunit using pyruvate as substrate at 10 uM measured after 30 mins by colorimetric method relative to control; outline: as §4
Tobacco mosaic virus [8] = assay: Antiviral activity against Tobacco mosaic virus inoculated in Nicotiana tabacum leaves assessed as passivation by measuring local lesion numbers at 500 mg/l pre-incubated with virus for 30 mins followed by inoculation and measured up to 4 days; assay type: functional; outline: as §3
Phytophthora capsici = assay: Antifungal activity against Phytophthora capsici assessed as reduction in growth at 50 mg/l by mycelium growth rate method relative to control; assay type: functional; outline: as §2
Ceratobasidium cereale = assay: Antifungal activity against Rhizoctonia cerealis assessed as reduction in growth at 50 mg/l by mycelium growth rate method relative to control; assay type: functional; outline: as §2
Fusarium fujikuroi = assay: Antifungal activity against Gibberella fujikuroi assessed as reduction in growth at 50 mg/l by mycelium growth rate method relative to control; assay type: functional; outline: as §2
Candida albicans [9] = assay: Inhibition of Candida albicans AHAS catalytic subunit at 100 uM using pyruvate as substrate measured after 30 mins by colorimetric method relative to control; outline: as §4
[10] = tested on: Brassica rapa subsp. oleifera; assay: Herbicidal activity against Brassica campestris L assessed as inhibition of rape root growth at 100 mg/l root growth incubated for 48 hrs relative to control; assay type: functional
Outline: (§5)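 Rape seeds soaked in distilled water for 4 h, then placed on filter paper wetted with inhibitor solution, 15 seeds per 6-cm dish. Germinated in the dark at 28 °C for 48 h. Mean length of 10 roots per plate measured.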

Candida albicans [11] = assay: Antifungal activity against Candida albicans isolate g5 grown in RPMI 1640 medium incubated for 24 hrs by microdilution method; assay type: functional; settings: isolate g5, 24 h; outline: as §1
Candida albicans [12] = assay: Antifungal activity against Candida albicans isolate 17 grown in RPMI 1640 medium incubated for 24 hrs by microdilution method; assay type: functional; settings: isolate 17, 24 h; outline: as §1
Sclerotinia sclerotiorum = assay: Antifungal activity against Sclerotinia sclerotiorum assessed as reduction in growth at 50 mg/l by mycelium growth rate method relative to control; assay type: functional; outline: as §2
Candida albicans [13] = assay: Antifungal activity against Candida albicans SC5314 grown in RPMI 1640 medium incubated for 24 hrs by microdilution method; assay type: functional; settings: SC5314, 24 h; outline: as §1
Candida albicans [14] = assay: Inhibition of Candida albicans AHAS catalytic subunit at 10 uM using pyruvate as substrate measured after 30 mins by colorimetric method relative to control; outline: as §4
[15] = tested on: Botryosphaeria berengeriana; assay: Antifungal activity against Physalospora pyricola assessed as reduction in growth at 50 mg/l by mycelium growth rate method relative to control; assay type: functional; outline: as §2
[16] = tested on: Brassica rapa subsp. oleifera; assay: Herbicidal activity against Brassica campestris L assessed as inhibition of rape root growth at 10 mg/l root growth incubated for 48 hrs relative to control; assay type: functional; outline: as §5

SMILES | MIC (Candida albicans [1]) | MIC (Candida albicans [2]) | inhibition at 50 µg/mL (Colletotrichum) | MIC (Candida albicans [3]) | inhibition (Tobacco mosaic virus [4]) | mortality at 600 µg/mL (Mythimna separata) | inhibition (Arabidopsis thaliana [5]) | inhibition [6] | inhibition (Arabidopsis thaliana [7]) | inhibition at 500 µg/mL (Tobacco mosaic virus [8]) | inhibition at 50 µg/mL (Phytophthora capsici) | inhibition at 50 µg/mL (Ceratobasidium cereale) | inhibition at 50 µg/mL (Fusarium fujikuroi) | inhibition (Candida albicans [9]) | inhibition (INH) [10] | MIC (Candida albicans [11]) | MIC (Candida albicans [12]) | inhibition at 50 µg/mL (Sclerotinia sclerotiorum) | MIC (Candida albicans [13]) | inhibition (Candida albicans [14]) | further results
COc1nc(OC)nc(Sc2ccc(Br)cc2C(=O)O)n1 | > 100 µg/mL | > 100 µg/mL | 23.8% | > 100 µg/mL | inactive | 45% | 19% | 48.8% | 12% | 0% | 33.3% | 58.3% | 6.1% | 96.7% | 55.1% | > 100 µg/mL | > 100 µg/mL | 66.7% | > 100 µg/mL | 59.3% | inhibition at 50 µg/mL [15]: 59.4%; inhibition (INH) [16]: 5.2%
COc1nc(OC)nc(Sc2ccc(C(=O)O)cc2F)n1 | 3.12 µg/mL (≈ 10 µM) | > 100 µg/mL | 19% | > 100 µg/mL | inactive | 30% | 18.7% | 89.5% | 13.8% | 0% | 16.7% | 57.1% | 6.1% | 94.9% | 27.6% | > 100 µg/mL | > 100 µg/mL | 61.1% | > 100 µg/mL | 52.3% | inhibition at 50 µg/mL [15]: 53.1%; inhibition (INH) [16]: 0%
COc1nc(OC)nc(Sc2ccc(Cl)cc2C#N)n1 | > 100 µg/mL | > 100 µg/mL | 23.8% | > 100 µg/mL | inactive | 0% | 71.3% | 85.1% | 44.9% | 0% | 16.7% | 45.2% | 33.3% | 79.9% | 16.6% | > 100 µg/mL | > 100 µg/mL | 27.8% | > 100 µg/mL | 52.1% | inhibition at 50 µg/mL [15]: 71.9%; inhibition (INH) [16]: 0%
COc1nc(OC)nc(Sc2ccc(Cl)cc2C(=O)O)n1 | > 100 µg/mL | > 100 µg/mL | 16.7% | > 100 µg/mL | inactive | 40% | 59.6% | 24.2% | 5.5% | 0% | 8.3% | 52.4% | 0% | 68.8% | 24.2% | > 100 µg/mL | > 100 µg/mL | 61.1% | > 100 µg/mL | 39.3% | inhibition at 50 µg/mL [15]: 40.6%; inhibition (INH) [16]: 0%
COc1nc(OC)nc(Sc2ccc(C(=O)O)cc2Br)n1 | > 100 µg/mL | > 100 µg/mL | 35.7% | > 100 µg/mL | inactive | 10% | 30% | 25% | 22.4% | 21.4% | 41.7% | 58.3% | 57.6% | 92.4% | 34.3% | > 100 µg/mL | > 100 µg/mL | 77.8% | > 100 µg/mL | 50.1% | inhibition at 50 µg/mL [15]: 46.9%; inhibition (INH) [16]: 0%
COc1nc(OC)nc(Sc2ccc(C(=O)O)cc2Cl)n1 | 25 µg/mL (≈ 76.3 µM) | 100 µg/mL (≈ 305 µM) | 16.7% | 100 µg/mL (≈ 305 µM) | inactive | 20% | 15.3% | 25.5% | 12.6% | 0% | 58.3% | 59.5% | 27.3% | 73% | 58.2% | > 100 µg/mL | > 100 µg/mL | 69.4% | > 100 µg/mL | 25.6% | inhibition at 50 µg/mL [15]: 42.2%; inhibition (INH) [16]: 0%
COc1cc(OC)nc(Sc2cc(C(F)(F)F)ccc2C#N)n1 | > 100 µg/mL | > 100 µg/mL | 26.2% | > 100 µg/mL | inactive | 65% | 91.6% | 29.9% | 18% | 35.8% | 66.7% | 70.2% | 45.5% | 26.1% | 66.1% | > 100 µg/mL | > 100 µg/mL | 11.1% | > 100 µg/mL | 7.9% | inhibition at 50 µg/mL [15]: 28.1%; inhibition (INH) [16]: 12.3%
